Compound activity (PubChem)
MEKK3 PB1 HTS – modulators of MEKK3-MEK5 PB1 binding, primary screen, biochemical, wildtype MEKK3, multiplex bead flow cytometry, Alexa488-MEK5 | Mitogen-activated protein kinase kinase kinase 3 (Homo sapiens), Q99759 | bead-based flow cytometry, Alexa488-MEK5 binding to MEKK3; actives lie on both sides; 0 = blocked by unlabeled MEK5, 100 = vehicle | binding response (% of control), % at 10 µM | actives 1.4% (n = 290,000) | AID 1529, 2009;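 active means binding response more than 3 SD above or below the average of its plate-row segment, actives on both sides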;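 further: Alexa488 bead fluorescence after subtracting the streptavidin-only scavenger bead signal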
MEKK2 WT-MEK5 – modulators of MEK5 binding to wildtype MEKK2, primary screen, biochemical, multiplex bead flow cytometry, Alexa488-MEK5; Mitogen-activated protein kinase kinase kinase 2 (Homo sapiens), Q9Y2U5; Alexa488-MEK5 binding to MEKK2 WT; actives lie on both sides; binding response (% of control), % at 10 µM; actives 1.1% (n = 290,000); in the data active means binding response below about 67% or above about 130%
MEKK2 mut-MEK5 – MEK5 binding signal on mutant MEKK2 PB1, primary screen, biochemical, multiplex bead flow cytometry, Alexa488-MEK5 | Alexa488-MEK5 binding to MEKK2 mutant | percent response, % at 10 µM | actives 0.35% (n = 290,000) | AID 1530, 2009; in the data active means percent response above about 24%, passing the limit was not always enough
PREPL inh – PREPL enzyme inhibitors, primary screen, biochemical, fluorescence polarization; Prolyl endopeptidase-like (Homo sapiens), Q4J6C6; recombinant PREPL, fluorescence polarization activity-based probe; inhibition, % at 5.96 µM; actives 0.68% (n = 320,000);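 further: 0% = enzyme with DMSO and 100% = wells lacking enzyme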
Apaf1 inhib – inhibitors of human Apaf-1 apoptosome, primary screen, biochemical, DEVD-Rh110 fluorescence, uHTS; actives 0.71% (n = 330,000); Apoptotic protease-activating factor 1 (Homo sapiens), O14727; inhibition, % at 20 µM; reconstituted apoptosome caspase-3 activity; active means inhibition of at least 40% at 20 µM;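 further: plate controls were DMSO wells for no effect and DEVD-CHO caspase inhibitor wells for full effect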
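Material: reconstituted apoptosome with Apaf-1, cytochrome c, caspase-9, procaspase-3, dATP. Technique: Rh110 fluorescence intensity. Buffer or medium: pH 7.5 Hepes buffer with CHAPS, BSA, DTT. Times: 30 min plus 50 min, RT.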
UBC13 polyUb – UBC13 polyubiquitin chain formation inhibitors, primary screen, biochemical, TR-FRET, uHTS. Ubiquitin-conjugating enzyme E2 N (Homo sapiens), P61088. actives 0.47% (n = 330,000). inhibition, % at 20 µM; in the data active means inhibition above about 45%, passing the limit was not always enough
MEKK2wt confirm – modulators of MEK5 binding to wildtype MEKK2, confirmation, biochemical, single concentration, multiplex bead flow cytometry; shares compounds with MEKK3 PB1 HTS; Alexa488-MEK5 binding to MEKK2 WT; actives lie on both sides; binding response (% of control), % at 10 µM; actives 2.4% (n = 5,900); AID 1892, 2009; in the data active means binding response below about 16% or above about 210%; inactive means in between
MEKK2mut-MEK5 – mutant MEKK2 PB1-MEK5 binding signal retest – biochemical, single concentration, multiplex bead flow cytometry, confirmation; actives 2% (n = 5,900); Alexa488-MEK5 binding to MEKK2 mutant; AID 1893, 2009; shares compounds with MEKK3 PB1 HTS; percent response, % at 10 µM; in the data active means percent response mostly above about 71%, no sharp cut-off; inactive means mostly below about 38%;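 further: higher means compound restores mutant binding toward wildtype level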
MEKK3 confirm – MEKK3 wild-type PB1 binding to MEK5, inhibitors, confirmation, biochemical, bead multiplex flow cytometry, single concentration, wildtype; actives 1.8% (n = 5,900); Alexa488-MEK5 binding to MEKK3; hits give low values; AID 1894, 2009; shares compounds with MEKK3 PB1 HTS; binding response (% of control), % at 10 µM;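 active means binding response below 72% of control, or above a set upper limit, though filed actives all read lower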;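 further: 100% = DMSO only wells and 0% = binding blocked by excess unlabeled MEK5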
PREPL inh cf – human PREPL enzyme inhibitors, confirmation, biochemical, fluorescence polarization. shares compounds with PREPL inh. recombinant PREPL, fluorescence polarization activity probe. inhibition, % at 5.96 µM. actives 67% (n = 2,000). AID 2803, 2010;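 further: 0% = protein with DMSO and 100% = wells lacking protein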
Casp3 counter – CASP3 inhibitor validation, counterassay for project on UBE2N polyubiquitination blockers, biochemical, one dose; AID 488856, 2010; actives 4% (n = 1,400); shares compounds with UBC13 polyUb; inhibition, % at 20 µM; Recombinant caspase-3, Caspase-Glo 3/7 luminescence, 60 min;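 active means mean inhibition across replicates above about 26%, limit read from the data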;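 further: plate controls were DMSO with caspase-3 for no effect and DMSO wells lacking enzyme for full effect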
UBC13 confirm – UBC13 polyubiquitination inhibitors, single-point retest, confirmation, biochemical, TR-FRET, single concentration; shares compounds with UBC13 polyUb; inhibition, % at 10 µM; actives 68% (n = 1,400); AID 488859, 2010; in the data active means inhibition above about 45%
Starred values were filed as active, the others as inactive. This is a sample that favours compounds with a hit; in the whole collection about 3.1% have one here. Unless noted, no stated cut-off is given here; in the data, active means inhibition above about 43%; inactive means the rest.

How did Cc1ccc(C)c(OC(=O)c2cccc(S(=O)(=O)N3CCN(C)CC3)c2)c1 do in these assays?
MEKK3 PB1 HTS: 101.0; MEKK2 WT-MEK5: 110.0; MEKK2 mut-MEK5: 5.0; PREPL inh: -5.3; Apaf1 inhib: 5.2; UBC13 polyUb: -1.6

How did Cc1ccc(-c2csc(NC(=O)C[n+]3cc(-c4ccc(C)cc4)n4c3CCC4)n2)cc1 do in these assays?
MEKK3 PB1 HTS: 104.0; MEKK2 WT-MEK5: 141.0*; MEKK2 mut-MEK5: 3.0; PREPL inh: -26.8; Apaf1 inhib: 30.4; UBC13 polyUb: 59.7*; MEKK2wt confirm: 207.0*; MEKK2mut-MEK5: 63.0; MEKK3 confirm: 109.0; Casp3 counter: 0.8; UBC13 confirm: 69.8*

Results for O=C(CCC1CCCCC1)NCCN1C2=NC[C@H](Cc3ccccc3)N2C[C@H]1Cc1ccc(O)cc1 ?
MEKK3 PB1 HTS: 106.0; MEKK2 WT-MEK5: 163.0*; MEKK2 mut-MEK5: 37.0; PREPL inh: -18.3; Apaf1 inhib: 12.5; UBC13 polyUb: 64.6*; MEKK2wt confirm: 172.0; MEKK2mut-MEK5: 89.0*; MEKK3 confirm: 99.0; Casp3 counter: 2.3; UBC13 confirm: 60.5*

Results for CCC(=O)N1c2ccc(S(=O)(=O)NC3CCCCC3)cc2CC1C (centres undefined) ?
MEKK3 PB1 HTS: 98.0; MEKK2 WT-MEK5: 99.0; MEKK2 mut-MEK5: 0.0; PREPL inh: 4.0; Apaf1 inhib: 7.5; UBC13 polyUb: -2.1

How did Cc1onc(-c2c(Cl)cccc2Cl)c1C(=O)ONC(=O)c1ccccc1 do in these assays?
MEKK3 PB1 HTS: 90.0; MEKK2 WT-MEK5: 94.0; MEKK2 mut-MEK5: -15.0; PREPL inh: 7.4; Apaf1 inhib: -19.8; UBC13 polyUb: -7.8

What do the screens show for `Cc1ccc(C)c(S(=O)(=O)N2CCCCC2CCNC(=O)C(=O)NCc2ccccc2)c1` (centres undefined)?
PREPL inh: -5.4; Apaf1 inhib: 11.5; UBC13 polyUb: -9.1

How did COc1ccc(Cl)cc1NC(=O)CN(C)CC(=O)Nc1cc(OC)c(OC)c(OC)c1 do in these assays?
MEKK3 PB1 HTS: 100.0; MEKK2 WT-MEK5: 100.0; MEKK2 mut-MEK5: -6.0; PREPL inh: 11.4; Apaf1 inhib: 2.7; UBC13 polyUb: 9.0

How did CN(C)CCCn1cnc2c(c1=N)C(c1ccccc1)c1ccc3ccccc3c1O2 (centres undefined) do in these assays?
MEKK3 PB1 HTS: 101.0; MEKK2 WT-MEK5: 170.0*; MEKK2 mut-MEK5: 26.0*; PREPL inh: 3.6; Apaf1 inhib: 15.4; UBC13 polyUb: 70.9*; MEKK2wt confirm: 194.0; MEKK2mut-MEK5: 64.0; MEKK3 confirm: 103.0; Casp3 counter: 2.0; UBC13 confirm: 82.1*

How did CCCc1cc(=O)oc2cc(C)cc(OC(C)C(=O)NCc3ccccn3)c12 (centres undefined) do in these assays?
MEKK3 PB1 HTS: 98.0; MEKK2 WT-MEK5: 101.0; MEKK2 mut-MEK5: -1.0; PREPL inh: -2.1; Apaf1 inhib: -15.7; UBC13 polyUb: 19.5

How did CN(C)CCNc1oc(COc2ccc(Cl)cc2Cl)nc1C#N do in these assays?
MEKK3 PB1 HTS: 114.0; MEKK2 WT-MEK5: 170.0*; MEKK2 mut-MEK5: 55.0*; PREPL inh: 23.4; Apaf1 inhib: 5.7; UBC13 polyUb: 90.8*; MEKK2wt confirm: 152.0; MEKK2mut-MEK5: 32.0; MEKK3 confirm: 110.0; Casp3 counter: -2.0; UBC13 confirm: 97.6*

How did CCOC(=O)c1c(-c2ccccc2)oc2ccc(OCC)cc12 do in these assays?
MEKK3 PB1 HTS: 102.0; MEKK2 WT-MEK5: 103.0; MEKK2 mut-MEK5: 0.0; PREPL inh: -3.7; Apaf1 inhib: 9.7; UBC13 polyUb: 36.3

What do the screens show for `Cc1ccc(Nc2nc(NCCO)c3ccccc3n2)cc1C`?
MEKK3 PB1 HTS: 108.0; MEKK2 WT-MEK5: 160.0*; MEKK2 mut-MEK5: 14.0; PREPL inh: 55.8*; Apaf1 inhib: 20.4; UBC13 polyUb: 52.4*; MEKK2wt confirm: 142.0; MEKK2mut-MEK5: 33.0; MEKK3 confirm: 104.0; PREPL inh cf: 50.1*; Casp3 counter: 2.3; UBC13 confirm: 82.3*

What do the screens show for `Cc1cc(Nc2ccccc2)nc(NCc2ccccc2)n1`?
MEKK3 PB1 HTS: 110.0; MEKK2 WT-MEK5: 167.0*; MEKK2 mut-MEK5: 67.0*; PREPL inh: -5.8; Apaf1 inhib: 23.0; UBC13 polyUb: 45.7*; MEKK2wt confirm: 165.0; MEKK2mut-MEK5: 51.0; MEKK3 confirm: 110.0; Casp3 counter: -1.6; UBC13 confirm: 49.6*
